Assay results taken from ChEMBL document CHEMBL5724801, “EUbOPEN Chemogenomics Library - Multiplex” (2024).
Values joined by “and” are separate entries in the source; they are usually repeats but may differ in a detail not shown here. Equal entries are not always repeated.

Test system: HEK-293T
Assay: Multiplex assay against HEK293T
Assay type: toxicity, cell-based
Conditions: human
Method in brief: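 Live cells carried four stains from seeding: Hoechst33342, BioTracker Green Microtubule Cytoskeleton Dye, MitoTracker Red and Annexin V Alexa Fluor 680. They were imaged on a CQ1 microscope at 37°C and 5% CO2 after compound addition. Using CellPathfinder machine-learning gating, cells were split into Hoechst high-intensity objects or normal cells, normal cells into healthy, pyknosed or fragmented nuclei, and pyknosed cells into mitotic or apoptotic; tubulin, mitochondrial-mass and membrane-permeability phenotypes are per cents of healthy-nucleus cells.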

[1] = 12 h, 1 µM, compound concentration 1 uM
[2] = 12 h, 10 µM, compound concentration 10 uM
[3] = 24 h, 1 µM, compound concentration 1 uM
[4] = 24 h, 10 µM, compound concentration 10 uM
[5] = 48 h, 1 µM, compound concentration 1 uM
[6] = 48 h, 10 µM, compound concentration 10 uM

CC(=O)Nc1cccc2c1c(Sc1ccc(Cl)cc1)c(C)n2CC(=O)O [AZD1981]
Population Apoptotic (%) [1]: 37% and 60%
Population Fragmented Nuclei (%) [1]: 6% and 5%
Population Healthy Nuclei (%) [1]: 81% and 80%
Population Hoechst High Intensity Objects (%) [1]: 6% and 8%
Population Membrane Permeable-Phenotype (%) [1]: 0%
Population Mitochondria Different-Phenotype (%) [1]: 46% and 57%
Population Mitotic Cells (%) [1]: 62% and 40%
Population Normal (%) [1]: 93% and 91%
Population Pyknosed Nuclei (%) [1]: 11% and 13%
Population Tubulin-Different-Phenotype (%) [1]: 28% and 18%
Total Cell Count [1]: 405 and 314
Population Apoptotic (%) [2]: 38% and 60%
Population Fragmented Nuclei (%) [2]: 8% and 6%
Population Healthy Nuclei (%) [2]: 78% and 77%
Population Hoechst High Intensity Objects (%) [2]: 7% and 15%
Population Membrane Permeable-Phenotype (%) [2]: 0%
Population Mitochondria Different-Phenotype (%) [2]: 44% and 60%
Population Mitotic Cells (%) [2]: 61% and 39%
Population Normal (%) [2]: 92% and 84%
Population Pyknosed Nuclei (%) [2]: 12% and 15%
Population Tubulin-Different-Phenotype (%) [2]: 29% and 26%
Total Cell Count [2]: 403 and 318
Population Apoptotic (%) [3]: 20% and 54%
Population Fragmented Nuclei (%) [3]: 9% and 7%
Population Healthy Nuclei (%) [3]: 80%
Population Hoechst High Intensity Objects (%) [3]: 2% and 9%
Population Membrane Permeable-Phenotype (%) [3]: 0%
Population Mitochondria Different-Phenotype (%) [3]: 33% and 42%
Population Mitotic Cells (%) [3]: 79% and 45%
Population Normal (%) [3]: 97% and 90%
Population Pyknosed Nuclei (%) [3]: 9% and 11%
Population Tubulin-Different-Phenotype (%) [3]: 23% and 16%
Total Cell Count [3]: 568 and 398
Population Apoptotic (%) [4]: 40% and 59%
Population Fragmented Nuclei (%) [4]: 7% and 8%
Population Healthy Nuclei (%) [4]: 79% and 81%
Population Hoechst High Intensity Objects (%) [4]: 4% and 12%
Population Membrane Permeable-Phenotype (%) [4]: 0%
Population Mitochondria Different-Phenotype (%) [4]: 28% and 45%
Population Mitotic Cells (%) [4]: 59% and 40%
Population Normal (%) [4]: 95% and 87%
Population Pyknosed Nuclei (%) [4]: 13% and 9%
Population Tubulin-Different-Phenotype (%) [4]: 25% and 19%
Total Cell Count [4]: 526 and 387
Population Apoptotic (%) [5]: 21% and 38%
Population Fragmented Nuclei (%) [5]: 15% and 13%
Population Healthy Nuclei (%) [5]: 78% and 79%
Population Hoechst High Intensity Objects (%) [5]: 1% and 3%
Population Membrane Permeable-Phenotype (%) [5]: 1%
Population Mitochondria Different-Phenotype (%) [5]: 18% and 20%
Population Mitotic Cells (%) [5]: 78% and 61%
Population Normal (%) [5]: 98% and 96%
Population Pyknosed Nuclei (%) [5]: 6%
Population Tubulin-Different-Phenotype (%) [5]: 10% and 12%
Total Cell Count [5]: 908 and 570
Population Apoptotic (%) [6]: 37% and 33%
Population Fragmented Nuclei (%) [6]: 14% and 16%
Population Healthy Nuclei (%) [6]: 78%
Population Hoechst High Intensity Objects (%) [6]: 2% and 4%
Population Membrane Permeable-Phenotype (%) [6]: 0%
Population Mitochondria Different-Phenotype (%) [6]: 18% and 26%
Population Mitotic Cells (%) [6]: 62% and 66%
Population Normal (%) [6]: 97% and 95%
Population Pyknosed Nuclei (%) [6]: 7% and 5%
Population Tubulin-Different-Phenotype (%) [6]: 11%
Total Cell Count [6]: 751 and 556

Cc1cc(Nc2ncc(Cl)c(Nc3ccccc3S(=O)(=O)C(C)C)n2)c(OC(C)C)cc1C1CCNCC1 [CERITINIB]
Population Apoptotic (%) [1]: 15.93% and 15.13%
Population Fragmented Nuclei (%) [1]: 1.92% and 4.62%
Population Hoechst High Intensity Objects (%) [1]: 1.88% and 0.76%
Population Membrane Permeable-Phenotype (%) [1]: 1.35% and 0%
Population Mitochondria Different-Phenotype (%) [1]: 32.43% and 80%
Population Mitotic Cells (%) [1]: 84.07% and 84.87%
Population Normal (%) [1]: 98.12% and 99.24%
Population Pyknosed Nuclei (%) [1]: 69.73% and 91.54%
Population Tubulin-Different-Phenotype (%) [1]: 50% and 80%
Total Cell Count [1]: 266 and 131
Population Apoptotic (%) [2]: 30.99% and 76.42%
Population Fragmented Nuclei (%) [2]: 1.54% and 6.06%
Population Healthy Nuclei (%) [2]: 2.15% and 0.76%
Population Hoechst High Intensity Objects (%) [2]: 1.22% and 0%
Population Membrane Permeable-Phenotype (%) [2]: 0%
Population Mitotic Cells (%) [2]: 69.01% and 23.58%
Population Normal (%) [2]: 98.78% and 100%
Population Pyknosed Nuclei (%) [2]: 96.31% and 93.18%
Total Cell Count [2]: 329 and 132
Population Apoptotic (%) [3]: 45.74% and 45.87%
Population Fragmented Nuclei (%) [3]: 2.55% and 3.68%
Population Hoechst High Intensity Objects (%) [3]: 0% and 0.73%
Population Membrane Permeable-Phenotype (%) [3]: 0%
Population Mitochondria Different-Phenotype (%) [3]: 64.49% and 77.27%
Population Mitotic Cells (%) [3]: 54.26% and 54.13%
Population Normal (%) [3]: 100% and 99.27%
Population Pyknosed Nuclei (%) [3]: 47.08% and 80.15%
Population Tubulin-Different-Phenotype (%) [3]: 71.01% and 54.55%
Total Cell Count [3]: 274 and 137
Population Apoptotic (%) [4]: 64.24% and 88.24%
Population Fragmented Nuclei (%) [4]: 1.89% and 7.03%
Population Healthy Nuclei (%) [4]: 2.84% and 0%
Population Hoechst High Intensity Objects (%) [4]: 0%
Population Membrane Permeable-Phenotype (%) [4]: 0%
Population Mitochondria Different-Phenotype (%) [4]: 88.89%
Population Normal (%) [4]: 100%
Population Pyknosed Nuclei (%) [4]: 95.27% and 92.97%
Population Tubulin-Different-Phenotype (%) [4]: 100%
Total Cell Count [4]: 317 and 128
Population Apoptotic (%) [5]: 27.27% and 48.81%
Population Fragmented Nuclei (%) [5]: 2.27% and 3.2%
Population Healthy Nuclei (%) [5]: 75% and 29.6%
Population Hoechst High Intensity Objects (%) [5]: 0.21% and 1.57%
Population Membrane Permeable-Phenotype (%) [5]: 1.38% and 2.7%
Population Mitochondria Different-Phenotype (%) [5]: 68.6% and 81.08%
Population Mitotic Cells (%) [5]: 72.73% and 51.19%
Population Normal (%) [5]: 99.79% and 98.43%
Population Pyknosed Nuclei (%) [5]: 22.73% and 67.2%
Population Apoptotic (%) [6]: 62.54% and 87.16%
Population Fragmented Nuclei (%) [6]: 1.6% and 9.02%
Population Healthy Nuclei (%) [6]: 7.99% and 9.02%
Population Hoechst High Intensity Objects (%) [6]: 0%
Population Membrane Permeable-Phenotype (%) [6]: 0% and 8.33%
Population Mitochondria Different-Phenotype (%) [6]: 92% and 91.67%
Population Mitotic Cells (%) [6]: 37.46% and 12.84%
Population Normal (%) [6]: 100%
Population Pyknosed Nuclei (%) [6]: 90.42% and 81.95%
Population Tubulin-Different-Phenotype (%) [6]: 52% and 91.67%
Total Cell Count [6]: 313 and 133
